Results as given in ChEMBL document CHEMBL3853359, “NO Photoreleaser-Deoxyadenosine and -Bile Acid Derivative Bioconjugates as Novel Potential Photochemotherapeutics” (ACS Med Chem Lett, 2016).
Calls of active or inactive are those of the source. The rule behind the calls is not given here.

How the values were obtained:
[1] = Induction of NO release in phosphate buffer at 50 uM and pH 7.4 upon 1.5 mW/cm2 visible-light irradiation; format: physicochemical; settings: pH 7.4, 50 µM
How it was run: (§1)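 NO was monitored directly in real time with an amperometric NO electrode (nanomolar sensitivity). Samples were 50 μM solutions in 10 mM phosphate buffer, pH 7.4, with 0.5% DMSO, kept in the dark and then illuminated with visible light (λ = 420 nm, 1.5 mW cm–2).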

[2] = Cytotoxicity against human HCT116 assessed as cell growth inhibition incubated for 72 hrs under dark condition by MTT assay; format: toxicity, cell-based, HCT-116; settings: for IC50 at 72 h: HCT116 cells; for growth inhibition (GI): hct-116, 72 h
How it was run: (§2)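 MTT read-out after 72 h continuous exposure in the dark. Test concentrations were 10, 25 and 50 μM for K562 leukaemia and HCT116 colon carcinoma cells, and up to 100 μM for normal human skin fibroblasts. IC50 was taken from dose–response curves, as the mean ± SD of three independent experiments.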

[3] = Stability of the compound in phosphate buffer at 50 uM and pH 7.4 under dark condition; format: physicochemical; settings: pH 7.4, 50 µM; how it was run: as §1
[4] = Cytotoxicity against human K562 assessed as cell growth inhibition incubated for 72 hrs under dark condition by MTT assay; format: toxicity, cell-based; settings: for IC50 at 72 h: K562 cells; for growth inhibition (GI): k562, 72 h; how it was run: as §2
[5] = Cytotoxicity against human fibroblasts assessed as cell growth inhibition incubated for 72 hrs under dark condition by MTT assay; format: toxicity, cell-based, Fibroblast; how it was run: as §2
[6] = (§3) Photocytotoxicity against human HCT116 cells assessed as cell growth inhibition incubated for 72 hrs after exposure to 7 mW/cm2 of light-irradiation for 40 mins by MTT assay; format: functional, cell-based; settings: HCT-116, light or radiation study
How it was run: (§4)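 HCT116 cells with compound were irradiated with visible light (λ = 420 nm, 7 mW cm–2) for 40 min, then incubated to 72 h. Growth inhibition was read by MTT. IC50 was taken from dose–response curves, as the mean ± SD of three independent experiments.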

[7] = system: HCT-116; assay: as §3; format: functional, cell-based; how it was run: as §4
[8] = Ratio of cytotoxicity against human HCT116 cells assessed as cell growth inhibition at 50 uM incubated for 72 hrs under dark condition by MTT assay to photocytotoxicity against human HCT116 cells assessed as cell growth inhibition at 50 uM incubated for 72 hrs after exposure to 7 mW/cm2 of light-irradiation for 40 mins by MTT assay
[9] = Photoreactivity of the compound in phosphate buffer assessed as photobleaching of visible band at 50 uM and pH 7.4 upon 7 mW/cm2 of light-irradiation measured up to 70 mins; format: physicochemical; settings: pH 7.4, 70 min
How it was run: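 50 μM solutions in 10 mM phosphate buffer, pH 7.4, with 0.5% DMSO were irradiated at λ = 420 nm, 7 mW cm–2, from 0 to 70 min. Absorption spectral changes were recorded, and kinetic profiles were followed at λmax and fitted linearly.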

| Compound | Activity [1] | IC50 at 72 h [2] [µM] | growth inhibition (GI) [2] | Stability [3] | IC50 at 72 h [4] [µM] | growth inhibition (GI) [4] | IC50 at 72 h [5] [µM] | IC50 [6] [µM] | Activity [7] | Ratio [8] | Activity [9] |
| --- | --- | --- | --- | --- | --- | --- | --- | --- | --- | --- | --- |
| C[C@H](CCC(=O)O)[C@H]1CC[C@H]2[C@@H]3[C@@H](O)C[C@@H]4C[C@H](n5cc(CCCNc6ccc([N+](=O)[O-])c(C(F)(F)F)c6)nn5)CC[C@]4(C)[C@H]3CC[C@]12C | Active | 14 | Dose-dependent effect | Stable | 31.6 | Dose-dependent effect | > 100 | – | – | – | – |
| C[C@H](CCC(=O)O)[C@H]1CC[C@H]2[C@@H]3[C@H](O)C[C@@H]4C[C@H](n5cc(CCCNc6ccc([N+](=O)[O-])c(C(F)(F)F)c6)nn5)CC[C@]4(C)[C@H]3CC[C@]12C | – | 21 | – | – | 24 | – | 32 | – | – | – | – |
| Nc1ncnc2c1nc(SCCCCCNc1ccc([N+](=O)[O-])c(C(F)(F)F)c1)n2[C@H]1C[C@H](O)[C@@H](CO)O1 | Active | 66.2 | Dose-dependent effect | Stable | 68.1 | Dose-dependent effect | > 100 | 31 | Active | 2 | Active |
